From ChEMBL document CHEMBL3271997, “Reactions of 2-acyloxyisobutyryl halides with nucleosides. 6. Synthesis and biological evaluation of some 3'-acyl derivatives of 2,2'-anhydro-1-(beta-D-arabinofuranosyl)cytosine hydrochloride” (J Med Chem, 1976) come the findings set out here.

Series [1] has as its system L1210. The series is described as follows: Antitumor activity against mouse L1210 cells allografted in BDF1 mouse assessed as increase in life span at 500 mg/kg, sc administered 10 days prior to infection relative to control. The format is functional. The note with it: route subcutaneous. The gist of the method: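 Single subcutaneous dose given 10 days before infection of mice with L1210 cells; activity expressed as percent increase in life span relative to untreated controls.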

Another series relates to HeLa. In words: Cytotoxicity against human HeLa cells after 48 hrs by Coulter counting analysis. Format: functional. The note with it: read-out: ED50 (the source's name). An outline of the steps:
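HeLa cells (10⁵) were grown for 2 days at 37° in MEM with 10% bovine serum. The medium was then replaced with fresh medium containing serial compound dilutions. After 48 h, cells were dispersed with 0.02% trypsin and 0.04% versene and counted on a Coulter counter. The result is expressed as ED50 in μg/ml.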

Series [2] deals with L1210. In words: Antitumor activity against mouse L1210 cells allografted in BDF1 mouse assessed as increase in life span at 1000 mg/kg, ip administered as single dose 24 hrs post-implantation measured up to 30 days relative to control. The format is functional. The note with it: route intraperitoneal. An outline of the steps: (§1)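 BDF1 mice inoculated ip with 1-2 × 10⁵ L1210 cells; 24 h later a single ip dose given as solution or suspension in aqueous 0.9% NaCl, 0.4% polysorbate 80, 0.5% low-viscosity sodium carboxymethylcellulose, 0.9% benzyl alcohol. Mice held on normal diet for 30 days. Groups of eight to ten animals; percent increase in life span versus untreated infected controls, with 30-day survivors counted.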

Series [3] has as its system L1210. In words: Antitumor activity against mouse L1210 cells allografted in BDF1 mouse assessed as survival at 1000 mg/kg, ip administered as single dose 24 hrs post-implantation after 30 days. The format is functional, organism-based. More on the design: dose 1000 mg/kg. An outline of the steps:
(§2)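 BDF1 mice were inoculated ip with 1-2 × 10⁵ L1210 cells. After 24 h, one ip dose was given as a solution or suspension in aqueous 0.9% NaCl, 0.4% polysorbate 80, 0.5% low-viscosity Na carboxymethylcellulose and 0.9% benzyl alcohol. Mice were followed for 30 days, with 8-10 per group. The read-out is % increase in life span versus infected controls, plus the count of 30-day survivors.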

Series [4] relates to L1210. In words: Antitumor activity against mouse L1210 cells allografted in BDF1 mouse assessed as survival at 200 mg/kg, ip administered as single dose 24 hrs post-implantation after 30 days. The format is functional, organism-based. More on the design: dose 200 mg/kg. The gist of the method:
as §2

Series [5] has as its system L1210. The series is described as follows: Antitumor activity against mouse L1210 cells allografted in BDF1 mouse assessed as increase in life span at 200 mg/kg, ip administered as single dose 24 hrs post-implantation measured up to 30 days relative to control. Format: functional. The note with it: route intraperitoneal. The gist of the method: as §1
The test system of a further series is Herpesviridae sp. In words: Antiviral activity against Herpes simplex virus HF infected in African green monkey BGM cells after 6 days by plaque reduction assay. Format: functional. The note with it: 144 h, read-out: ED50 (the source's name). The gist of the method:
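Quantitative plaque reduction assay. Confluent BGM monolayers were infected with 100-200 pfu of HSV (HF strain) and overlaid with 1.25% agar in MEM with 2.0% bovine serum containing graded compound concentrations. A second overlay with neutral red (1:20000) was added on day 4, and plaques were counted on day 6. ED50, the μM concentration giving 50% plaque reduction, was taken from a probability plot of % inhibition against concentration.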
(In general: Plaques are areas of infected cells; plaque reduction assays count them against a control.)

The next series concerns Vaccinia virus. In words: Antiviral activity against Vaccinia virus IHD infected in African green monkey BGM cells after 6 days by plaque reduction assay. Format: functional. To be noted: Orthopoxvirus vaccinia, 144 h, read-out: ED50 (the source's name).
The next series relates to BGM. The series is described as follows: Antiviral activity against Poliovirus type 1 Mahoney infected in African green monkey BGM cells after 5 days by pulp disk diffusion assay. To be noted: Human poliovirus 1 Mahoney. The format is functional, cell-based. An outline of the steps: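 Pulp disk diffusion screen: BGM African green monkey kidney cells infected with 200 pfu Mahoney type I poliovirus; filter paper disk loaded with 50 μg compound; antiviral activity read as diameter of plaque-inhibition zone on day 5.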

In series [6] the test system is L1210. In words: Antitumor activity against mouse L1210 cells allografted in BDF1 mouse assessed as increase in life span at 2000 mg/kg, ip administered as single dose 24 hrs post-implantation measured up to 30 days relative to control. The note with it: route intraperitoneal. Format: functional. An outline of the steps:
as §1

Series [7] deals with L1210. The series is described as follows: Antitumor activity against mouse L1210 cells allografted in BDF1 mouse assessed as survival at 500 mg/kg, ip administered as single dose 24 hrs post-implantation after 30 days. Format: functional, organism-based. More on the design: dose 500 mg/kg. The gist of the method:
as §2

Series [8] has as its system unidentified influenza virus. The series is described as follows: Antiviral activity against Influenza virus […] infected in monkey LLC-MK2 cells after 5 days by pulp disk diffusion assay. Format: functional, organism-based. The gist of the method:
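Pulp disk diffusion screen: LLCMK2 cells infected with 200 pfu influenza Ao/WSN in presence of trypsin; filter paper disk loaded with 50 μg compound; antiviral activity read as diameter of plaque-inhibition zone on day 5.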
For orientation: Agar diffusion results depend on both activity and mobility in agar.

Series [9] has as its system Mus musculus. The series is described as follows: Toxicity in BDF1 mouse allografted with mouse L1210 cells at 3000 mg/kg, ip. To be noted: in vivo. The format is organism-based. More on the design: dose 3000 mg/kg, route intraperitoneal. An outline of the steps:
as §2

In another series the test system is Measles morbillivirus. In words: Antiviral activity against Measles virus infected in African green monkey BGM cells after 5 days by pulp disk diffusion assay. The format is functional, organism-based. The gist of the method:
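Preliminary pulp disk diffusion screen. BGM cells were infected with 200 pfu of measles virus. A filter paper disk impregnated with 50 μg of compound was applied. Activity was scored as the diameter of the zone of plaque inhibition on day 5.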

Series [10] in a line: Half life in human. The format is ADME, organism-based. The note with it: in vivo.
Series [11] relates to Mus musculus. In words: Toxicity in BDF1 mouse allografted with mouse L1210 cells assessed as reduction in average life span at 200 mg/kg, ip administered as single dose 24 hrs post-implantation measured up to 30 days relative to control. Format: organism-based. More on the design: dose 200 mg/kg, route intraperitoneal. The note with it: in vivo. The gist of the method:
as §2

In series [12] the test system is Mus musculus. The series is described as follows: Toxicity in BDF1 mouse allografted with mouse L1210 cells assessed as reduction in survival at 200 mg/kg, ip administered as single dose 24 hrs post-implantation measured up to 30 days relative to control. Format: organism-based. More on the design: dose 200 mg/kg, route intraperitoneal. To be noted: in vivo. An outline of the steps: as §1

Active and inactive are the calls of the source. No cut-off for these calls is given here.

`CCCCCCCCCCCCCC(=O)O[C@H]1[C@@H]2Oc3nc(=N)ccn3[C@@H]2O[C@@H]1CO.Cl`: the ILS at 500 mg/kg with L1210 [1] is 64%. The EC50 in the series with HeLa came out at 0.2 µg/mL; with Herpesviridae sp., 1350 nM; in the series with Vaccinia virus, 340 nM. The ILS at 1000 mg/kg in the series with L1210 [2] is above 280%. For the same molecule, the outcome in the series with L1210 [3] was Active. Further, the result in the series on L1210 [4] was inactive. In addition, the ILS at 200 mg/kg with L1210 [5] was determined as 100%.

`Cl.N=c1ccn2c(n1)O[C@H]1[C@H](O)[C@@H](CO)O[C@H]12` [ANCITABINE HYDROCHLORIDE]: the outcome (with BGM; with L1210 [3]; in the series with L1210 [4]; in the series on L1210 [7]; in [8]; in the series on Measles morbillivirus) was inactive. Moreover, the ILS at 2000 mg/kg in the series on L1210 [6] is above 151%. Also, the values for the EC50 with HeLa, in the series on Herpesviridae sp. and in the series with Vaccinia virus were 0.05 µg/mL, 700 nM and 410 nM, respectively. The ILS at 1000 mg/kg with L1210 [2] was 89%. Moreover, the Activity result with Mus musculus [9] is “Toxic”. Moreover, in the series on L1210 [5], the ILS at 200 mg/kg came to 25%.

The term half-life denotes the time in which the quantity being followed falls by half. The molecule `Nc1ccn([C@@H]2O[C@H](CO)[C@@H](O)[C@@H]2O)c(=O)n1` [CYTARABINE] displayed a half-life in series [10] of 12 min.

Turning to `CCCCCCC/C=C/C(=O)O[C@H]1[C@@H]2Oc3nc(=N)ccn3[C@@H]2O[C@@H]1CO.Cl`, the ILS with Mus musculus [11] is -83%. In addition, the EC50 in the series with HeLa amounted to 0.06 µg/mL; with Herpesviridae sp., 210 nM; in the series on Vaccinia virus, 150 nM. For the same molecule, the Activity entry with Mus musculus [12] is “Toxic”.
